Bioassay records: PubChem BioAssay, Broad Institute
CSC inhib = cancer stem cell viability inhibitors, primary screen, luminescence; cancer stem cell-like cells viability; inhibition, % at 7.5 µM; 1.1% of 300,000 active; AID 2717, 2010; in the data active means inhibition above about 75%; tested in HMLE shEcad cells
Rtt109 HAT inh = inhibitors of C. albicans Rtt109/Vps75 HAT, primary screen, biochemical, ThioGlo CoA-SH fluorescence, plate reader; AID 540336, 2011; inhibition, % at 34.9 µM; purified Rtt109/Vps75, 4 h; 0.16% of 330,000 active;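 active means inhibition of at least 50% in every replicate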
Target sequence (Q5AAJ8 whole entry, looked up): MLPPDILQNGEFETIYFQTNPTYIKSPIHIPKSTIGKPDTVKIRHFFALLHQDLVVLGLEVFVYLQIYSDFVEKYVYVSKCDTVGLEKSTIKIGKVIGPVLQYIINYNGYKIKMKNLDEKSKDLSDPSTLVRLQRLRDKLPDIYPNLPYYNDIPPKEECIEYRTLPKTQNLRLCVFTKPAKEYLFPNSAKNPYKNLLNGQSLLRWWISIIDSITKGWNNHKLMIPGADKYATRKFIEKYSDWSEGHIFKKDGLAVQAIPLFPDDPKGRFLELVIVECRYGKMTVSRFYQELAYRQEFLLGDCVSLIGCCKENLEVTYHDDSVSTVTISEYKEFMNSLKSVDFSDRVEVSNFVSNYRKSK
FN deposit inh = inhibitors of fibronectin matrix deposition, primary screen, AH1F cells, Alexa488-fibronectin fluorescence, plate reader | inhibition, % at 12.6 µM | AH1F fibroblasts, overnight | 0.086% of 350,000 active;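 active means mean inhibition across replicates of 30% or more, regardless of how many single replicates reach that level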;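 further: positive control wells lacked labelled fibronectin entirely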
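Schedule: 1 h cell adhesion before compound, then overnight fibronectin incubation; test system: AH1F fibroblast monolayer depositing Alexa488-labelled fibronectin into matrix; quantity: 10000 AH1F cells per well; probe or stimulus: fluorescent fibronectin at 24 nM final; signal: fluorescence, ex 485 nm, em 525 nm; evaluation: percent inhibition as loss of matrix-bound fibronectin fluorescence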
SKKanGAS inh = S. pyogenes SKKanGAS growth inhibitors in kanamycin, primary screen, streptokinase expression inhibitor project, SKKanGAS strain, BacTiter-Glo luminescence; 6 h; inhibition, % at 7.5 µM; 1.3% of 300,000 active; AID 1662, 2009;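 active means mean replicate score, as percent of positive control median, at least 50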;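 further: strain carries kanamycin resistance gene driven by streptokinase promoter and grows in 40 µg/ml kanamycin; loss of luminescence reflects streptokinase promoter inhibition or plain growth inhibition; 0% = median of DMSO wells and 100% = positive control at its reference dose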
PfHsp90 set2 = growth inhibition of PfHsp90-expressing yeast, primary screen, antimalarial PfHsp90 inhibitor project, S. cerevisiae, BacTiter-Glo luminescence, single point, set 2; BacTiter-Glo ATP, 48 h; yeast lacking PDR1 and PDR3 efflux regulators; inhibition, % at 9.4 µM; 0.32% of 310,000 active;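 active means every replicate shows inhibition above about 80%, whatever the replicate mean, limit read from the data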;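 further: 0% = DMSO neutral controls and 100% = 20 µM radicicol positive controls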
PglD DTNB = C. jejuni PglD acetyltransferase inhibitors, primary screen, biochemical, DTNB colorimetric, single point | UDP-N-acetylbacillosamine N-acetyltransferase PglD (Campylobacter jejuni) | purified PglD enzyme, DTNB colorimetric CoA detection | inhibition, % at 12.5 µM | 0.098% of 360,000 active | AID 602405, 2012; in the data active means inhibition above about 16%, passing the limit was not always enough
* marks the source's active call; other numbers are inactive results; ? = inconclusive; nt = no result shown; + = active, no number. Hits are enriched below; roughly 1.7% of the tested compounds scored in any of these assays.

SMILES	CSC inhib	Rtt109 HAT inh	FN deposit inh	SKKanGAS inh	PfHsp90 set2	PglD DTNB
COc1ccccc1-c1cnc2c(c1)C(=O)N([C@@H](C)CO)C[C@@H](C)[C@H](CN(C)C(=O)c1ccncc1)O2	nt	nt	2	nt	nt	16
Cc1c(NC(=S)NC(=O)c2sc3ccccc3c2Cl)cccc1C(=O)O	-6	8	-13	16	-7	0
COc1ccc(CN(C)C[C@H]2Oc3c(NS(=O)(=O)c4ccc(Cl)cc4)cccc3C(=O)N([C@@H](C)CO)C[C@H]2C)cc1	nt	nt	nt	nt	nt	9
COc1ccc2c(c1)OC[C@H]1[C@H]2N2C(=O)c3cc(Br)ccc3NC(=O)[C@@]2(C)[C@H]1c1ccccc1	-9	-6	nt	nt	102*	4
Cc1cc(-c2cc(-c3ccc(Cl)cc3)nc(N)c2C#N)co1	43	-24	nt	17	122*	-3
O=C(CCCN1C(=O)S/C(=C\c2ccccc2)C1=O)NNC(=O)c1ccccc1O	8	-11	10	11	0	nt
COC(=O)c1c(-c2ccc(OC)cc2)oc2ccc(-c3cc(OC)c(OC)c(OC)c3)cc12	100*	0	-3	20	9	-5
CC(C)NC(=O)N[C@@H]1CC[C@@H](CC(=O)NC2Cc3ccccc3C2)O[C@@H]1CO	nt	nt	-9	nt	nt	-2
O=C(O)c1cccc2c1Cc1cc(Cl)ccc1-2	nt	-3	7	nt	107*	5
COc1ccc(C(=O)NC(=S)N(C)C2CCCCC2)cc1	-19	3	-2	nt	-2	10
CN1C(=O)/C(=C/c2ccccc2F)Sc2ccc(C(=O)N3CCCC3)cc21	-14	12	1	71*	-15	4
O=C(Nc1nc(-c2ccc3c(c2)OCCO3)cs1)c1ccco1	5	7	1	56*	nt	4
Cc1ccc(Nc2c(-c3ccccn3)nc3ccc(C)cn23)cc1	112*	3	-10	97*	26	-1
O=C(NCC[C@H]1CC[C@H](NC(=O)c2cccnc2)[C@@H](CO)O1)Nc1ccc(F)cc1	nt	nt	nt	nt	nt	-5
CCOc1ccc(NC(=O)C2CCCN(S(=O)(=O)c3cnc[nH]3)C2)cc1 (centres undefined)	-2	7	nt	3	19	1
Cc1ccc(/C=C/C(=O)c2ccccc(=O)c2O)c(C)c1	2	nt	5	58*	106*	7
O=C(NCC[C@@H]1CC[C@H](NC(=O)C2CCCC2)[C@@H](CO)O1)Nc1ccc(Cl)cc1	nt	nt	15	nt	nt	1
C=CCn1c(C)cc(C(=O)CSc2nc3ccccc3c(=O)[nH]2)c1C	6	0	4	nt	100*	2
CCCOC(=O)c1ccc(Oc2c(-c3ccc(OCC)cc3O)n[nH]c2C)cc1	137*	21	-8	62*	0	5
COc1ccc2nc(NC(=O)C3CC(=O)N(c4ccc5c(c4)OCCO5)C3)sc2c1 (centres undefined)	nt	14	3	nt	-3	nt
CC(C)NC(=O)N(C)C[C@@H]1Oc2ncc(C#Cc3ccc(F)cc3)cc2C(=O)N([C@@H](C)CO)C[C@H]1C	nt	nt	4	nt	nt	-2
Cc1ccc(C(=O)NC(=S)NNC(=O)c2ccccc2)cc1	-15	-3	5	77*	1	-1
O=C(N1CCOCC1)[C@@]1(Cc2ccccc2)N=C(c2ccc(OCCCO)cc2)O[C@H]1c1ccccc1	nt	nt	nt	nt	nt	1
Cc1cc(O)c(/C=N/OCc2ccc(Cl)cc2Cl)c(=O)o1	6	0	4	-7	-8	-9
S=c1[nH]nc(-c2ccc(Cl)cc2)n1Cc1ccccc1	-4	nt	nt	-9	-47	2
SMILES	CSC inhib	Rtt109 HAT inh	FN deposit inh	SKKanGAS inh	PfHsp90 set2	PglD DTNB
CC(C)(C)C(=O)N1N=C(c2ccc(NS(C)(=O)=O)cc2)CC1c1cccs1 (centres undefined)	0	nt	10	50*	16	nt
Oc1ccccc1C1CCCCC1c1ccccc1 (centres undefined)	76*	1	7	?	-21	-4
C[C@H](CO)N1C[C@H](C)[C@H](CN(C)S(=O)(=O)c2cn(C)cn2)OCCCC[C@H](C)Oc2ccc(NS(=O)(=O)c3ccc(Cl)cc3)cc2C1=O	nt	nt	7	nt	nt	-1
COc1cc(N(C)C)ccc1C=c1c2ccccc2n2c1cc(-c1ccccc1)[n+]2C	nt	-1	5	nt	104*	nt
Fc1cccc2sc(Nc3nc4cc5c(cc4s3)OCCO5)nc12	47	-16	7	42	8	nt
CCn1c(=O)n(CC)c2cc(N3CCCC3)c(NC(=O)c3cc(Br)ccc3OC)cc21	15	nt	4	65*	nt	nt
O=C(Nc1ccc(Cl)c(Cl)c1)Oc1ccc(NC(=O)c2ccco2)cc1	nt	9	2	72*	37	-3
O=C(Cc1cccnc1)N1CC2(C1)[C@H](c1ccccc1)[C@H](CO)N2C(=O)C1CCC1	nt	nt	-4	nt	nt	nt
Cc1noc(C)c1NC(=O)Nc1cccc2c1O[C@H](CN(C)CC1CC1)[C@H](C)CN([C@H](C)CO)C2=O	nt	nt	nt	nt	nt	-6
COc1ccc(S(=O)(=O)N(C)C[C@@H]2OCCCC[C@@H](C)Oc3ccc(NC(=O)NC4CCCCC4)cc3C(=O)N([C@H](C)CO)C[C@H]2C)cc1	nt	nt	-16	nt	nt	1
O=C(c1ccc(Br)o1)N1N=C(c2ccc(Cl)cc2)CC1c1ccco1 (centres undefined)	9	-2	9	60*	-23	-3
COc1cc(C(=O)NNC(=S)NC(=O)c2ccc(F)cc2)cc(OC)c1OC	13	4	-5	83*	3	nt
CCc1ccc(C(=O)CSc2ncn[nH]2)cc1	nt	+	0	3	7	-9
O=C(CCN1CCCCCC1)c1ccccc1	-3	-3	-5	nt	-3	-3
COCCCn1c(SCc2cccc(C(F)(F)F)c2)nc2cc(OC)c(OC)cc2c1=N	83*	nt	7	14	nt	-2
COC(=O)c1cc(-c2ccc(Br)cc2)c2c(=O)[nH]c(=O)n(C)c2n1	-3	1	2	62*	-19	-4
C=C(C(=O)c1ccccc1)C(c1ccccc1)C(C)C(=O)c1ccccc1 (centres undefined)	111*	9	13	19	14	nt
COc1ccc(O)c(C(=O)CC(=O)c2ccccc2)c1	3	nt	nt	8	nt	nt
CC(C)NC(=O)N(C)C[C@H]1Oc2ccccc2C(=O)N(C)C[C@H]1C	nt	nt	-5	nt	nt	nt
CC/C(=N/NC(=O)c1ccccc1O)c1c(C)[nH]n(-c2ccccc2)c1=O	81*	34	9	95*	-5	4
C[C@H]1CCCCO[C@H](CN(C)Cc2ccc(Cl)c(Cl)c2)[C@@H](C)CN([C@@H](C)CO)C(=O)c2cc(NC(=O)NC3CCCCC3)ccc2O1	nt	nt	nt	nt	nt	-2
